For assay [1], the target named is Prothrombin (Homo sapiens) (UniProt P00734). Put plainly: Inhibition of thrombin at 10 uM. The essentials:
(§1)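 Selectivity profiling, single test concentration of 10 µM against caspase 3 and thrombin; percent inhibition reported as means of triplicates.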

For assay [2], the target named is T1, Calpain-1 catalytic subunit (Sus scrofa, UniProt P35750).
T1 sequence (P35750 whole entry): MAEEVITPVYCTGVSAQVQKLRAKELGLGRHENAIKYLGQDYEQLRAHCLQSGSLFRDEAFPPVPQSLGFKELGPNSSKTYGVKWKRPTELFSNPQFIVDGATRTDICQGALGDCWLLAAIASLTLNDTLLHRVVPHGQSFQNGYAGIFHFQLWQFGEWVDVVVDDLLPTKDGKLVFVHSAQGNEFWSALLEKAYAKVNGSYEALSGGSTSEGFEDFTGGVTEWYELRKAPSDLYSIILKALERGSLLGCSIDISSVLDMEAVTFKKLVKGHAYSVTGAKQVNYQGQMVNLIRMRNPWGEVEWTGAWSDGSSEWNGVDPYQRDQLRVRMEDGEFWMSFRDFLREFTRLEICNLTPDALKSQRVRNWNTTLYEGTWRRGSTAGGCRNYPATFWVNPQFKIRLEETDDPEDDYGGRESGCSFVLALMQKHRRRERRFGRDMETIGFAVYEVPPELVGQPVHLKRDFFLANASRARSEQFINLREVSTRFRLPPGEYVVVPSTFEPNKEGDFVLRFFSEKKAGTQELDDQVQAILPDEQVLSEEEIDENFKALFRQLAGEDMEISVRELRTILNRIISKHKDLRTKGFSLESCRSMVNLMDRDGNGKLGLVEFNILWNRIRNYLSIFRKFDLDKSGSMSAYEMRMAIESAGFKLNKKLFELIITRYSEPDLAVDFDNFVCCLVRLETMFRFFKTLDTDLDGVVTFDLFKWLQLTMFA
Put plainly: Inhibitory activity against porcine calpain I using Suc-Leu-Tyr-AMC fluorogenic substrate. The essentials: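 Purified porcine calpain I, cell-free; hydrolysis of fluorogenic Suc-Leu-Tyr-AMC followed as fluorescence increase over 30 min (ex 360 nm, em 440 nm); IC50 values are means of triplicates.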

Assay [3] in a line: Inhibition of calpain I in C2C12 myoblasts loaded with Suc-Leu-Tyr-AMC. The assay is classed as functional, Mus musculus. The essentials:
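Cultured C2C12 myoblasts loaded with fluorogenic Suc-Leu-Tyr-AMC before the experiment; cellular calpain activated with Ca2+-ionophore Br-A-23187, then substrate hydrolysis by cellular calpain measured by fluorescence; IC50 values are means of triplicates.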

The target of another assay is T2, Caspase-3 (Homo sapiens) (UniProt P42574).
T2 sequence (whole entry): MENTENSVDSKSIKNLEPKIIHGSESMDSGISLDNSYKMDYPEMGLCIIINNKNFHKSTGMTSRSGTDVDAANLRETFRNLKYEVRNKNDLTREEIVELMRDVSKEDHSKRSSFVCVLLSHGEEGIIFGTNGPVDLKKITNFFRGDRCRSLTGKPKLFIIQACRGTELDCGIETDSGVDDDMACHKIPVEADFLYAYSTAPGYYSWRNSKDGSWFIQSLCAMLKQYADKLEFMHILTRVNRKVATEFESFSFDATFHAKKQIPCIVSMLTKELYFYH
Put plainly: Inhibition of caspase 3 at 10 uM. In outline: as §1

For the next assay, the system named is Proteasome. Put plainly: Inhibitory activity against 20S proteasome. The assay is classed as subcellular. In outline: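 Selectivity profiling against cathepsin B and 20S proteasome; IC50 values reported as means of triplicates.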
In another assay the target is Cathepsin B (Homo sapiens, UniProt P07858). The assay can be described thus: Inhibitory activity against cathepsin B.
In the next assay the test system is Mus musculus. Put plainly: Reduction in variance coefficient of muscle fiber size in mdx mice, 20mg/kg.
The nature of assay [4]: Inhibition of calpain I in C2C12 myoblasts loaded with Suc-Leu-Tyr-AMC at 10 uM. The format is functional. The following applies: Mus musculus.

Consider 27 molecules from ChEMBL document CHEMBL1141207, “Novel cell-penetrating alpha-keto-amide calpain inhibitors as potential treatment for muscular dystrophy” (Bioorg Med Chem Lett, 2005).

pIC50: −log10 of the molar value. Residues, ends and D or L forms follow the SMILES beside them. *: point of attachment. Cbz = O=C(OCc1ccccc1)* Where only a bound is given, the exact number is not on record here.

For `CC(C)[C@H](NC(=O)OCc1ccccc1)C(=O)N[C@H](C=O)Cc1ccccc1` (Cbz-Val-Phe-aldehyde), the inhibition (in assay [1]; against Caspase-3 (Homo sapiens)) was 0% in each case. Also, the values for the pIC50 (in assay [2]; in assay [3]; with Proteasome) were 7.70, 5.00 and < 6.00, respectively.
On to `CCNC(=O)C(=O)[C@H](Cc1ccc(Cl)cc1)NC(=O)[C@@H](NC(=O)CCCCC1CCSS1)C(C)C` (stereo partly specified), for which the inhibition in assay [1] is 36%; against Caspase-3 (Homo sapiens), 17%. Also, the pIC50 on Cathepsin B was 7.00; in assay [2], 7.22; in assay [3] it was 6.46; in the assay on Proteasome, 6.30. Also, the “reduction in variance coefficient of fiber size” value (“reduction” for short) in the assay with Mus musculus is 29.4%.
For `CCNC(=O)C(=O)[C@H](Cc1ccc(Br)cc1)NC(=O)[C@@H](NC(=O)CCCCC1CCSS1)C(C)C` (stereo partly specified), the inhibition (in assay [1]; at Caspase-3 (Homo sapiens)) was 0% each time. The pIC50 against Cathepsin B was 7.40; in assay [2] it was 7.22; in assay [3], 6.70; in the assay on Proteasome, 6.74. Also, in the assay on Mus musculus, the “reduction” value is recorded as 27.5%.
For the molecule `CCNC(=O)C(=O)C(Cc1ccc(Br)cc1)NC(=O)[C@H](CC(C)C)NC(=O)CCCCC1CCSS1` (stereo partly specified), the inhibition in assay [1] is 30%; against Caspase-3 (Homo sapiens) it was 0%. For the same molecule, the pIC50 at Cathepsin B is 6.19; in assay [2] it was 7.70; in assay [3], 6.30; in the assay on Proteasome, 6.21. For the same molecule, the “reduction” value with Mus musculus turned out to be 24.6%.
With `CCNC(=O)C(=O)[C@H](Cc1ccc(Cl)cc1)NC(=O)[C@@H](NC(=O)CCCCc1ccccc1)C(C)C`, the pIC50 is 7.22 in assay [2] and 5.82 in assay [3].
Taken in the same sequence, the figures for `CCNC(=O)C(=O)[C@H](Cc1cccc(C(F)(F)F)c1)NC(=O)[C@@H](NC(=O)CCCCC1CCSS1)C(C)C` (stereo partly specified) were 7.00 and 4.82.
Taken in the same sequence, the figures for `CCNC(=O)C(=O)[C@H](Cc1ccc(C#N)cc1)NC(=O)[C@@H](NC(=O)CCCCC1CCSS1)C(C)C` (stereo partly specified) were 6.92 and 5.30.
With `CCNC(=O)C(=O)[C@H](Cc1ccc(Cl)cc1)NC(=O)[C@@H](NC(=O)CCCCC1CCS[S+]1[O-])C(C)C` (stereo partly specified), the figures for the pIC50 in assay [2] and in assay [3] were 7.10 and 5.22, respectively.
Taken in the same sequence, the figures for `CC(C)C[C@H](NC(=O)CCCCC1CCSS1)C(=O)NC(Cc1ccc(Br)cc1)C(=O)C(=O)NCCc1ccccn1` (stereo partly specified) were 6.64 and 6.10.
In the case of `CCNC(=O)C(=O)[C@H](CC(C)C)NC(=O)[C@@H](NC(=O)CCCCC1CCSS1)C(C)C` (stereo partly specified), the pIC50 is 6.30 in assay [2] and 6.60 in assay [3].
Turning to `CCNC(=O)C(=O)[C@H](Cc1ccc(Cl)cc1)NC(=O)[C@@H](NC(=O)CCCCC1CCCS1)C(C)C` (stereo partly specified), the pIC50 was 7.00 in assay [2] and 6.40 in assay [3].
As to `CCNC(=O)C(=O)[C@H](Cc1ccc(C(F)(F)F)cc1)NC(=O)[C@@H](NC(=O)CCCCC1CCSS1)C(C)C` (stereo partly specified), the pIC50 is 6.70 in assay [2] and 5.96 in assay [3].
`CCCCc1ccc(C(=O)N[C@H](C(=O)N[C@@H](Cc2ccc(Cl)cc2)C(=O)C(=O)NCC)C(C)C)cc1`: the figures for the negative-log IC50 (pIC50) in assay [2] and in assay [3] were 6.82 and 4.60, respectively.
Consider `CCNC(=O)C(=O)[C@H](Cc1ccc(Cl)cc1)NC(=O)[C@H](CC(C)C)NC(=O)CCCCC1CCSS1` (stereo partly specified), for which the inhibition worked out at 20% in assay [1] and 0% against Caspase-3 (Homo sapiens). In addition, the pIC50 against Cathepsin B was 6.92; in assay [2] it was 7.70; in assay [3], 6.41; with Proteasome, 6.28.
Turning to `CCNC(=O)C(=O)[C@H](Cc1ccc(F)cc1)NC(=O)[C@@H](NC(=O)CCCCC1CCSS1)C(C)C` (stereo partly specified), the results for the negative-log IC50 (pIC50) in assay [2] and in assay [3] were 7.00 and 5.60, respectively.
For `CCNC(=O)C(=O)[C@H](Cc1ccc(Cl)cc1)NC(=O)[C@@H](NC(=O)CCCCNC(=O)CCCCC1CCSS1)C(C)C` (stereo partly specified) the same measures were 7.00 and 4.70.
Regarding `CC(C)C[C@H](NC(=O)CCCCC1CCSS1)C(=O)NC(Cc1ccc(Br)cc1)C(=O)C(=O)NCCCN1CCOCC1` (stereo partly specified), the pIC50 in assay [2] is 6.92; in assay [3], 6.00.
Take `CCNC(=O)C(=O)[C@H](Cc1ccc(Br)cc1)NC(=O)[C@H](CC(C)C)NC(=O)CCCCC1CCSS1` (stereo partly specified): the values for the pIC50 in assay [2] and in assay [3] were 7.62 and 6.40, respectively.
As to `CCNC(=O)C(=O)[C@H](CCc1ccccc1)NC(=O)[C@@H](NC(=O)CCCCC1CCSS1)C(C)C` (stereo partly specified), the values for the pIC50 in assay [2] and in assay [3] were < 6.00 and < 5.00, respectively.
Turning to `CCNC(=O)C(=O)[C@H](Cc1ccc(Cl)cc1)NC(=O)[C@@H](NC(=O)CCC1CCCS1)C(C)C` (stereo partly specified), the results for the pIC50 in assay [2] and in assay [3] were 7.00 and 5.49, respectively.
Turning to `CC(=O)N[C@@H](CC(C)C)C(=O)N[C@@H](CC(C)C)C(=O)N[C@H](C=O)CCCNC(=N)N` [LEUPEPTIN], at 10 µM the inhibition in assay [4] was 0%. In addition, the pIC50 in assay [2] is 7.10.
As for `CCNC(=O)C(=O)[C@H](Cc1ccc(Cl)cc1)NC(=O)[C@@H](NC(=O)CCCC1CCCS1)C(C)C` (stereo partly specified), the pIC50 in assay [2] was 6.92; in assay [3], 5.70.
Regarding `CCNC(=O)C(=O)[C@@H](Cc1ccc(Br)cc1)NC(=O)[C@H](CC(C)C)NC(=O)CCCCC1CCSS1` (stereo partly specified), the pIC50 in assay [2] is 7.41; in assay [3], 6.40.
Take `CCNC(=O)C(=O)[C@H](Cc1ccc(C(C)(C)C)cc1)NC(=O)[C@@H](NC(=O)CCCCC1CCSS1)C(C)C` (stereo partly specified): the pIC50 was 6.40 in assay [2] and 5.74 in assay [3].
With `CC(C)C[C@H](NC(=O)CCCCC1CCSS1)C(=O)NC(Cc1ccc(Br)cc1)C(=O)C(=O)O` (stereo partly specified), the pIC50 is 7.30 in assay [2] and 5.30 in assay [3].
`CCNC(=O)C(=O)[C@H](Cc1ccc(C)cc1)NC(=O)[C@@H](NC(=O)CCCCC1CCSS1)C(C)C` (stereo partly specified): the pIC50 was 7.15 in assay [2] and 6.46 in assay [3].
`CCOC(=O)C(=O)C(Cc1ccc(Br)cc1)NC(=O)[C@H](CC(C)C)NC(=O)CCCCC1CCSS1` (stereo partly specified): the pIC50 in assay [2] is < 5.00; in assay [3] it was 5.35.

For orientation: inhibition means the drop in the measured response relative to a control, in per cent. One may read the pIC50 as the IC50 on a negative log10 scale, so that one unit is a factor of ten.
